Inhibition in vivo, UI and Activity data for 17 compounds are collected here from ChEMBL document CHEMBL2390929, “New nitric oxide donating 1,2,4-triazole/oxime hybrids: synthesis, investigation of anti-inflammatory, ulceroginic liability and antiproliferative activities” (Bioorg Med Chem, 2013).

The subject of data set [1] is Rattus norvegicus. Nature of the data set: Antiinflammatory activity in albino rat assessed as inhibition of carrageenan-induced paw edema at 0.28 mmol/kg, po after 4 hrs relative to control. The class given is functional. Put shortly:
(§1)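 Adult male albino rats (120–140 g), four per group, fasted 24 h with water allowed. Test agent suspended in 0.5% w/v aqueous CMC and given orally at 0.28 mmol/kg; controls received CMC alone. After 30 min, 0.1 mL fresh 1% carrageenan in saline was injected subplantar into the right hind paw and saline into the left. Paw thickness was measured by Vernier caliper; % inhibition = [(VR−VL)control − (VR−VL)treated]/(VR−VL)control ×100. Mean ± SEM, one-way ANOVA.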

Data set [2] relates to Rattus norvegicus. Nature of the data set: Antiinflammatory activity in albino rat assessed as inhibition of carrageenan-induced paw edema at 0.28 mmol/kg, po after 1 hr relative to control. The class given is functional. Put shortly: as §1
Data set [3] deals with Rattus norvegicus. The experiment in a line: Antiinflammatory activity in albino rat assessed as inhibition of carrageenan-induced paw edema at 0.28 mmol/kg, po after 2 hrs relative to control. The class given is functional. The gist of the method:
as §1

The subject of data set [4] is Rattus norvegicus. The experiment in a line: Antiinflammatory activity in albino rat assessed as inhibition of carrageenan-induced paw edema at 0.28 mmol/kg, po after 5 hrs relative to control. The class given is functional. The gist of the method:
as §1

For data set [5], the system named is Rattus norvegicus. Nature of the data set: Gastrointestinal toxicity in albino rat assessed as ulcer index at 0.28 mmol/kg, po (reference value: 0.60 +/- 0.05). The class given is organism-based. To be noted: in vivo.
In data set [6] the test system is Rattus norvegicus. The experiment in a line: Antiinflammatory activity in albino rat assessed as inhibition of carrageenan-induced paw edema at 0.28 mmol/kg, po after 3 hrs relative to control. The class given is functional. The gist of the method: as §1
A short description of data set [7]: Induction of nitric oxide release in phosphate buffer at pH 7.4 at 0.1 mM after 2 hrs by Griess method in presence of 0.5 mM of N-acetylcysteine. The class given is physicochemical. To be noted: pH 7.4, 2 h, 100 µM. The gist of the method: (§2)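 Compound in DMF diluted to final 10^-4 M in 1:1 50 mM phosphate buffer pH 7.4/MeOH with 5×10^-4 M N-acetylcysteine, 37 °C. Aliquot mixed with Griess reagent, 10 min at room temperature, A546 read. Nitrite quantified against sodium nitrite standards (10–80 nmol/mL); NO expressed as mol/mol. n = 4 reaction mixtures per compound.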

The nature of data set [8]: Induction of nitric oxide release in phosphate buffer at pH 7.4 at 0.1 mM after 1 hr by Griess method in presence of 0.5 mM of N-acetylcysteine. It is filed as physicochemical. To be noted: pH 7.4, 1 h, 100 µM. The gist of the method: as §2
A short description of data set [9]: Induction of nitric oxide release in phosphate buffer at pH 7.4 at 0.1 mM after 3 hrs by Griess method in presence of 0.5 mM of N-acetylcysteine. To be noted: pH 7.4, 3 h, 100 µM. It is filed as physicochemical. The gist of the method: as §2
Data set [10] in a line: Induction of nitric oxide release in phosphate buffer at pH 7.4 at 0.1 mM after 5 hrs by Griess method in presence of 0.5 mM of N-acetylcysteine. It is filed as physicochemical. To be noted: pH 7.4, 5 h, 100 µM. Put shortly:
as §2

Data set [11] can be described thus: Induction of nitric oxide release in phosphate buffer at pH 7.4 at 0.1 mM after 6 hrs by Griess method in presence of 0.5 mM of N-acetylcysteine. It is filed as physicochemical. Particulars: pH 7.4, 6 h, 100 µM. Put shortly: as §2
Data set [12] is described as follows: Induction of nitric oxide release in phosphate buffer at pH 7.4 at 0.1 mM after 4 hrs by Griess method in presence of 0.5 mM of N-acetylcysteine. It is filed as physicochemical. To be noted: pH 7.4, 4 h, 100 µM. The gist of the method: as §2
In data set [13] the test system is Rattus norvegicus. The experiment in a line: Gastrointestinal toxicity in albino rat assessed as histopathological analysis at 0.28 mmol/kg, po using haematoxylin and eosin staining by light microscopic analysis. It is filed as organism-based. Particulars: in vivo. The gist of the method:
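Adult male albino rats (120–140 g, Minia University), groups of four, fasted 24 h with water allowed. Oral dose 0.28 mmol/kg suspended in 0.5% aqueous CMC; vehicle-only controls. Gastric sections dewaxed, stained with haematoxylin 5–7 min, differentiated in 1% HCl/70% alcohol, counterstained with 1% eosin 10 min. Cleared in xylene, mounted, examined by light microscopy at ×400.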

In the case of `COc1cc(-c2nnc(SCC(=O)c3ccccc3)n2-c2ccccc2)cc(OC)c1OC`, the inhibition in vivo at 280 µmol/kg came out at 73% with Rattus norvegicus [1]; 44% in the data set on Rattus norvegicus [2]; 51% in the data set on Rattus norvegicus [3]; 72% in the data set on Rattus norvegicus [4]; 68% in the data set on Rattus norvegicus [6]. In addition, in the data set on Rattus norvegicus [5], the UI turned out to be 5.29.
Take `C=CCn1c(SC/C(=N\O)c2ccccc2)nnc1-c1ccccc1`: the Activity is on record as 0.1 mol/mol in data set [7]; 0.06 mol/mol in [8]; 0.13 mol/mol in data set [9]; 0.22 mol/mol in data set [10]; 0.17 mol/mol in data set [11]; 0.16 mol/mol in [12]. In addition, the inhibition in vivo at 280 µmol/kg in the data set on Rattus norvegicus [1] came out at 77%; with Rattus norvegicus [2] it was 58%; in the data set with Rattus norvegicus [3], 60%; in the data set with Rattus norvegicus [4] it was 68%; with Rattus norvegicus [6], 65%. Also, in the data set on Rattus norvegicus [5], the UI is 2.3.
Turning to `C=CCn1c(SCC(=O)c2ccccc2)nnc1-c1ccccc1`, the inhibition in vivo at 280 µmol/kg with Rattus norvegicus [1] turned out to be 66%; in the data set with Rattus norvegicus [2] it was 43%; in the data set on Rattus norvegicus [3], 58%; in the data set on Rattus norvegicus [4], 66%; in the data set with Rattus norvegicus [6], 70%. The UI with Rattus norvegicus [5] was determined as 2.44.
`C=CCn1c(SCC(=O)c2ccccc2)nnc1-c1cc(OC)c(OC)c(OC)c1`: the inhibition in vivo at 280 µmol/kg turned out to be 66% in the data set with Rattus norvegicus [1]; 49% in the data set with Rattus norvegicus [2]; 62% with Rattus norvegicus [3]; 60% in the data set with Rattus norvegicus [4]; 66% in the data set with Rattus norvegicus [6]. Besides, the UI in the data set on Rattus norvegicus [5] was determined as 6.39.
Consider `COc1ccc(-c2nnc(SCC(=O)c3ccccc3)n2-c2ccccc2)cc1OC`, for which the inhibition in vivo at 280 µmol/kg is 65% in the data set with Rattus norvegicus [1]; 56% in the data set with Rattus norvegicus [2]; 57% in the data set with Rattus norvegicus [3]; 59% with Rattus norvegicus [4]; 59% with Rattus norvegicus [6]. The UI in the data set on Rattus norvegicus [5] is 9.41.
As to `CCn1c(SCC(=O)c2ccccc2)nnc1-c1ccc(OC)cc1`, the inhibition in vivo at 280 µmol/kg in the data set on Rattus norvegicus [1] was determined as 70%; in the data set on Rattus norvegicus [2] it was 53%; in the data set with Rattus norvegicus [3], 60%; in the data set with Rattus norvegicus [4], 61%; in the data set with Rattus norvegicus [6], 67%. Further, the UI with Rattus norvegicus [5] is 6.59.
As to `CCn1c(SC/C(=N/O)c2ccccc2)nnc1-c1cc(OC)c(OC)c(OC)c1`, the Activity in data set [7] turned out to be 0.12 mol/mol; in data set [8] it was 0.11 mol/mol; in data set [9] it was 0.12 mol/mol; in data set [10] it was 0.18 mol/mol; in data set [11], 0.14 mol/mol; in data set [12], 0.21 mol/mol. Moreover, the inhibition in vivo at 280 µmol/kg amounted to 79% in the data set on Rattus norvegicus [1]; 63% in the data set on Rattus norvegicus [2]; 67% in the data set on Rattus norvegicus [3]; 74% in the data set on Rattus norvegicus [4]; 69% in the data set on Rattus norvegicus [6]. In addition, the UI in the data set on Rattus norvegicus [5] was found to be 3.66.
As to `COc1ccc(-c2nnc(SCC(=O)c3ccccc3)n2-c2ccccc2)cc1`, the inhibition in vivo at 280 µmol/kg with Rattus norvegicus [1] was 68%; in the data set on Rattus norvegicus [2], 52%; in the data set with Rattus norvegicus [3], 57%; with Rattus norvegicus [4] it was 61%; with Rattus norvegicus [6] it was 58%. Also, the UI in the data set on Rattus norvegicus [5] was determined as 8.74.
Consider `O=C(CSc1nnc(-c2ccccc2)n1-c1ccccc1)c1ccccc1`, for which the inhibition in vivo at 280 µmol/kg amounted to 68% in the data set with Rattus norvegicus [1]; 53% in the data set with Rattus norvegicus [2]; 60% in the data set with Rattus norvegicus [3]; 63% in the data set on Rattus norvegicus [4]; 64% in the data set on Rattus norvegicus [6]. For the same compound, the UI in the data set with Rattus norvegicus [5] turned out to be 9.58.
In the case of `C=CCn1c(SCC(=O)c2ccccc2)nnc1-c1ccc(OC)c(OC)c1`, the inhibition in vivo at 280 µmol/kg in the data set with Rattus norvegicus [1] worked out at 72%; in the data set with Rattus norvegicus [2], 61%; with Rattus norvegicus [3], 63%; in the data set on Rattus norvegicus [4], 62%; in the data set on Rattus norvegicus [6] it was 64%. For the same compound, the UI in the data set on Rattus norvegicus [5] came out at 4.26.
For the compound `CCn1c(SCC(=O)c2ccccc2)nnc1-c1ccccc1`, the inhibition in vivo at 280 µmol/kg was found to be 63% in the data set with Rattus norvegicus [1]; 52% with Rattus norvegicus [2]; 55% in the data set on Rattus norvegicus [3]; 51% with Rattus norvegicus [4]; 61% in the data set with Rattus norvegicus [6]. Besides, the UI in the data set with Rattus norvegicus [5] is recorded as 4.49.
With `CCn1c(SC/C(=N/O)c2ccccc2)nnc1-c1ccc(OC)cc1`, the Activity was 0.11 mol/mol in data set [7]; 0.08 mol/mol in data set [8]; 0.14 mol/mol in data set [9]; 0.14 mol/mol in data set [10]; 0.12 mol/mol in data set [11]; 0.19 mol/mol in [12]. In addition, the inhibition in vivo at 280 µmol/kg worked out at 78% with Rattus norvegicus [1]; 69% with Rattus norvegicus [2]; 72% in the data set on Rattus norvegicus [3]; 71% in the data set with Rattus norvegicus [4]; 75% in the data set on Rattus norvegicus [6]. Besides, in the data set with Rattus norvegicus [5], the UI came out at 2.53.
For the compound `CCn1c(SCC(=O)c2ccccc2)nnc1-c1ccc(OC)c(OC)c1`, the inhibition in vivo at 280 µmol/kg turned out to be 73% in the data set on Rattus norvegicus [1]; 42% in the data set with Rattus norvegicus [2]; 55% in the data set on Rattus norvegicus [3]; 69% with Rattus norvegicus [4]; 61% with Rattus norvegicus [6]. Also, the Activity entry in the data set on Rattus norvegicus [13] is reported as “Non-toxic”. Further, in the data set with Rattus norvegicus [5], the UI came out at 7.36.
For the compound `C=CCn1c(SC/C(=N/O)c2ccccc2)nnc1-c1cc(OC)c(OC)c(OC)c1`, the Activity worked out at 0.1 mol/mol in [7]; 0.08 mol/mol in [8]; 0.12 mol/mol in data set [9]; 0.17 mol/mol in data set [10]; 0.17 mol/mol in [11]; 0.13 mol/mol in [12]. For the same compound, the inhibition in vivo at 280 µmol/kg amounted to 73% in the data set on Rattus norvegicus [1]; 61% in the data set on Rattus norvegicus [2]; 68% in the data set with Rattus norvegicus [3]; 77% in the data set with Rattus norvegicus [4]; 70% in the data set with Rattus norvegicus [6]. Moreover, the UI in the data set with Rattus norvegicus [5] is 5.52.
As to `C=CCn1c(SCC(=O)c2ccccc2)nnc1-c1ccc(OC)cc1`, the inhibition in vivo at 280 µmol/kg with Rattus norvegicus [1] was 67%; in the data set with Rattus norvegicus [2], 49%; in the data set with Rattus norvegicus [3] it was 53%; in the data set with Rattus norvegicus [4], 61%; with Rattus norvegicus [6] it was 63%. Also, the UI in the data set with Rattus norvegicus [5] came to 5.34.
Consider `CCn1c(SCC(=O)c2ccccc2)nnc1-c1cc(OC)c(OC)c(OC)c1`, for which the inhibition in vivo at 280 µmol/kg in the data set with Rattus norvegicus [1] was 72%; in the data set with Rattus norvegicus [2], 29%; in the data set on Rattus norvegicus [3] it was 41%; with Rattus norvegicus [4], 59%; in the data set on Rattus norvegicus [6] it was 49%. The UI in the data set on Rattus norvegicus [5] is on record as 3.42.
For `C=CCn1c(SC/C(=N/O)c2ccccc2)nnc1-c1ccc(OC)cc1`, the Activity in [7] came out at 0.12 mol/mol; in data set [8], 0.09 mol/mol; in [9] it was 0.12 mol/mol; in data set [10] it was 0.15 mol/mol; in data set [11] it was 0.14 mol/mol; in data set [12], 0.15 mol/mol. For the same compound, the inhibition in vivo at 280 µmol/kg came to 76% in the data set on Rattus norvegicus [1]; 61% in the data set on Rattus norvegicus [2]; 66% with Rattus norvegicus [3]; 57% in the data set on Rattus norvegicus [4]; 67% in the data set on Rattus norvegicus [6]. Further, the UI in the data set with Rattus norvegicus [5] is recorded as 1.14.
